A selection: hits, their analogues and other compounds. The true share with any hit is near 4.9%.
FLuc inh counter: counter-screen for luciferase assay inhibitors: firefly luciferase inhibition; inhibition, % at 10 µM; ATPLite firefly luciferase biochemical luminescence, 10 min; AID 1006; P08659; actives 1.5% (n = 200,000);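 active = inhibition above about 50% when tested at 10 µM, limit read from the data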
Target sequence (P08659 whole entry, looked up): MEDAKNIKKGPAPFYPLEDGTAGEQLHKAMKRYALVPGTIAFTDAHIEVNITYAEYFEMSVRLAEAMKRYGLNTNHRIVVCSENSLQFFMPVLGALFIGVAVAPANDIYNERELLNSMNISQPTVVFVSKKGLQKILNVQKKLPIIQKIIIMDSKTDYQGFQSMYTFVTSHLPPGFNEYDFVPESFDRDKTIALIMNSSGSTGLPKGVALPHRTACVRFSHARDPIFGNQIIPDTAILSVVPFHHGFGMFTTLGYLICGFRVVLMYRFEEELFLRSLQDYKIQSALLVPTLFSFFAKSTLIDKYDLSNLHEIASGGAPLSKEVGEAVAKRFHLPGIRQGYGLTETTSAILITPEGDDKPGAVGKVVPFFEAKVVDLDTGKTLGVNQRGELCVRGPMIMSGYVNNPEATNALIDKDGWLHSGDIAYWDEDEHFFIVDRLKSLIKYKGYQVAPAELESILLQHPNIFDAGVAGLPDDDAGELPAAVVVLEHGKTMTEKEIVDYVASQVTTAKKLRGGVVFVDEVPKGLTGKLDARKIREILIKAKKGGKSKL
STAT1 act: increases IFN-gamma driven STAT1 reporter signal | AID 932 | actives 2.6% (n = 200,000) | NIH 3T3 STAT1-luciferase reporter, luminescence; 100% = IFN-gamma alone, no compound | activation (% of control), % at 5.5 µM;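 active = activation above the screen-wide mean activation plus 3 SD, cut at about 130% in these data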;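 note: raw ratio to IFN-gamma control signal so 100% means no change and 0% no light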
STAT3 inh: STAT3 signaling inhibition; U3A cells, IL-6 STAT3-luciferase reporter, luminescence; host cell line lacks STAT1; actives 0.89% (n = 190,000); inhibition, % at 5.5 µM;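 active = inhibition above the mean inhibition across all screened compounds plus 3 SD, cut at about 44% in these data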;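 note: 0% = DMSO only wells and 100% = 100 µM nifuroxazide control wells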
STAT3 act: increases IL-6 driven STAT3 reporter signal; U3A cells, IL-6 STAT3-luciferase reporter, luminescence; 100% = signal with IL-6 EC80 alone; activation (% of control), % at 5.6 µM; actives 0.91% (n = 190,000);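 active = activation above the screen-wide mean of compound activation plus 3 SD, cut at about 130% in these data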;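 note: 0% = background luminescence of wells with medium and substrate only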
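Test system: Human STAT1-deficient U3A cells with stable STAT3-luciferase reporter | Also added: Interleukin-6, 33 ng/mL | Timing: Compound pre-incubation 1 h before IL-6, then 6 h stimulation at 37 °C | Technique: Luciferase reporter luminescence | Read-out: Percent of IL-6-only median luminescence | Benchmarks: IL-6-only wells as 100% reference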
FLuc stim CS: affects firefly luciferase, flagging false hits in luciferase stimulation screens | P08659 | ATPlite luciferase biochemical, luminescence, 10 min; 0 = ATP-free wells, 1 = DMSO control | activation factor at 10 µM | 200,000 tested, under 10 active;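 active = luciferase activation factor, scaled between plate controls, of at least 2 with compound at 10 µM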
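Assay system: Luciferase/luciferin reagent mix; Medium: PBS as buffer for the ATP substrate; Dosing: test compounds dosed from 2 mM stocks in 100% DMSO; Times: 10 min, room temperature; Signal: luminescence from luciferase reaction; Read-out: luciferase activation; Controls: No-ATP low control, compound-free enzyme-plus-ATP high control.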
STAT1 blocker: reduces IFN-gamma driven STAT1 reporter signal. NIH 3T3 STAT1-luciferase reporter, luminescence. inhibition, % at 5.5 µM. actives 0.35% (n = 200,000). AID 920;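 active = inhibition above a set limit, the mean inhibition across all tested compounds plus 3 SD, cut at about 34% in these data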;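 note: 0% = IFN-gamma with DMSO and 100% = IFN-gamma with 300 µM nifuroxazide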
STAT1 activ conf: STAT1 activation, confirmation assay; actives 97% (n = 1,200); AID 1262; activation (% of control), % at 5.7 µM; shares compounds with STAT1 act; NIH 3T3 STAT1-luciferase reporter, IFN-gamma potentiation, luminescence; 100% = IFN-gamma EC80 alone, no compound;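 active = activation above a set limit carried over from the earlier primary STAT1 screen, cut at about 140% in these data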;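 note: simple ratio to median IFN-gamma plus DMSO wells so 0% means no light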
NFkB act: activates NF-kappaB, counter-screen to STAT1 activators; shares compounds with STAT1 act; HEK293T NF-kB luciferase reporter, TNF-alpha stimulated, luminescence; 100% = TNF-alpha with vehicle only; activation (% of control), % at 5.7 µM; actives 43% (n = 1,200); AID 1306;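 active = activation above the mean of solvent-only control wells plus 3 SD, set per campaign, cut at about 130% in these data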;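 note: TNF-alpha given at a submaximal dose yielding about 80% of full reporter signal; values are well signal over median control so 100% means no change and 0% no light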
STAT3 act 2: activates human STAT3, counter-screen to STAT1 activators. shares compounds with STAT1 act. U3A cells STAT3-luciferase reporter, IL-6, luminescence; cells lack STAT1; 100 = IL-6 alone, no compound effect. activation (% of control), % at 5.7 µM. actives 46% (n = 1,200). AID 1316;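 active = activation above the solvent-only control well mean plus 3 SD, set per plate batch, cut at about 110% in these data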;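 note: 0% = no luminescence and 100% = median IL-6 plus DMSO wells; higher means more STAT3 reporter activation so hits are non-selective activators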
An asterisk follows results filed as active; · = no result shown.

SMILES	FLuc inh counter	STAT1 act	STAT3 inh	STAT3 act	FLuc stim CS	STAT1 blocker	STAT1 activ conf	NFkB act	STAT3 act 2
Oc1csc(Cc2nc(-c3ccc(Br)cc3)cs2)n1	22.0	166.7*	-15.3	126.9	0.8	-74.0	177.0*	134.0*	123.5*
CCOc1cc(C(=S)N2CCOCC2)ccc1OS(=O)(=O)c1ccccc1	-3.1	91.8	6.0	97.1	1	9.2	·	·	·
COc1ccc(-c2csc(NC(=O)c3ccco3)n2)cc1	16.1	153.0*	5.9	97.7	0.8	-61.3	164.2*	126.5	99.2
Nc1nn(-c2ccccc2)c(N)c1N=Nc1ccccc1	51.0*	202.5*	-19.6	120.7	0.5	-115.9	228.1*	125.8	115.4*
O=C(C1COc2ccccc2O1)N1CCCC1 (stereo not given)	-2.4	101.5	6.0	95.9	1	-2.4	·	·	·
O=C1CCCC(O)=C1N=Nc1cccc(C(=O)O)c1	0.9	89.6	-4.7	105.0	1	9.8	·	·	·
COc1ccc(NC(=O)Nc2nccs2)cc1	45.6	125.0	3.5	99.8	0.5	-24.2	·	·	·
COc1cc(/C=N/NC(=O)c2nc(-c3ccccc3)n(-c3ccccc3)n2)ccc1O	-3.2	103.1	-3.9	105.1	1	-3.5	·	·	·
O=C(NCC1CCCO1)c1cc(S(=O)(=O)N2CCCC2)c(Cl)cc1Cl (stereo not given)	-1.9	99.6	21.9	86.7	1	-1.7	·	·	·
O=C(NCCc1ccccc1)c1ccccc1NC(=O)C1CC=CCC1C(=O)O (stereo not given)	2.4	152.3*	8.0	95.5	1	-59.6	133.5*	125.1	107.6
COC(=O)c1cc(NC(=S)N2CCN(C(=O)C3CCCO3)CC2)cc(C(=O)OC)c1 (stereo not given)	-1.6	105.8	4.0	101.5	1	-8.7	·	·	·
COc1ccc(-c2ccc(SCC(=O)c3ccccc3)nn2)cc1OC	6.8	98.2	-8.1	112.6	0.9	-0.2	·	·	·
Cc1ccc(C)c(N2CCN(c3cnn(-c4nc5ccccc5s4)c(=O)c3Cl)CC2)c1	23.1	156.0*	5.8	97.6	0.8	-62.0	181.9*	125.7	105.2
COC(=O)c1cc(NC(=O)/C=C/c2ccc3c(c2)OCO3)cc(C(=O)OC)c1	-5.2	96.3	13.3	94.1	1.1	4.2	·	·	·
Cc1ccc(-n2nc(C)cc2NC(=O)CC#N)cc1	-3.3	93.3	7.3	99.5	1	5.8	·	·	·
Nc1nn(-c2ccccc2)c(N)c1N=Nc1ccccc1F	39.8	219.3*	3.4	97.9	0.6	-133.2	305.6*	124.9	107.1
Cc1ccc2[nH]c(-c3cccc(N)c3)cc2c1	16.5	183.4*	7.0	98.0	0.8	-91.7	213.5*	145.5*	104.4
COc1ccc(-c2ccc(SCc3ccccn3)nn2)cc1OC	0.3	102.3	-2.2	103.1	1	-3.7	·	·	·
O=C(Nc1nc2ccccc2s1)c1ccc(OCC2CCCO2)cc1 (stereo not given)	73.7*	177.4*	18.8	86.1	0.3	-86.6	247.8*	102.7	96.7
COc1ccc(CNn2c(-c3cccs3)nc3ccccc3c2=O)cc1OC	-3.0	106.3	11.5	92.1	1	-8.6	·	·	·
O=[N+]([O-])c1cc(S(=O)(=O)N2CCCC2)ccc1SCCO	-6.3	93.1	4.9	100.1	1.1	8.9	·	·	·
CCOC(=O)N1CCC(NC(=O)c2cc3c(-c4cccc(OC)c4)nn(C)c3s2)CC1	-0.8	107.7	12.0	95.1	1	-9.5	·	·	·
CC(=O)Nc1cccc(/C(C)=N/Nc2nc3ccccc3s2)c1	5.3	198.0*	-6.2	112.5	0.9	-108.7	199.9*	139.2*	122.0*
Cc1cccnc1Nc1nc(-c2ccc(O)cc2)cs1	16.7	151.1*	10.4	96.0	0.8	-55.2	204.7*	141.4*	110.8*
Cc1ccc(Nc2nc3ccccc3s2)cc1	49.8	192.2*	25.6	78.4	0.5	-103.7	258.7*	137.0*	107.8
SMILES	FLuc inh counter	STAT1 act	STAT3 inh	STAT3 act	FLuc stim CS	STAT1 blocker	STAT1 activ conf	NFkB act	STAT3 act 2
CC[C@H](C)[C@@H](C(=O)N1CCNCC1)n1cc([C@@H](N)CO)nn1	-5.2	96.3	·	·	1.1	5.5	·	·	·
N#CC(Sc1ccccn1)c1ccc(Cl)cc1 (stereo not given)	-0.2	91.4	24.5	86.3	1	7.6	·	·	·
O=C(OCC(=O)N1CCc2ccccc2C1)c1cccc([N+](=O)[O-])c1	-4.8	98.1	21.6	84.9	1	2.1	·	·	·
S=C(Nc1ccc(Cl)cc1)c1nc2ccccc2[nH]1	66.3*	167.3*	0.8	99.6	0.3	-75.6	191.7*	134.4*	101.7
Cn1c(SCC(=O)Nc2ccccc2)nc2c([nH]c3ccccc32)c1=O	-4.9	90.2	4.4	104.6	1	10.8	·	·	·
COc1ccc2nc(Nc3ccccc3)sc2c1	77.2*	150.8*	19.3	86.2	0.2	-54.6	199.6*	138.1*	99.4
Cc1cc(N2CCCC2)ccc1/C=C1/C(=O)N(C)C(=S)N1C	0.0	106.4	-13.4	114.6	1	-9.0	·	·	·
O=C(O)c1ccccc1CSc1ncccc1C(=O)O	-9.5	100.6	19.2	89.0	1.1	-2.0	·	·	·
O=C(Nc1nc(-c2ccccc2)cs1)C1COc2ccccc2O1 (stereo not given)	-5.4	104.7	12.9	89.3	1.1	-11.8	·	·	·
Cc1nn(-c2ccccc2)c(N)c1C(O)(C(F)(F)F)C(F)(F)F	-6.2	93.0	5.6	97.1	1.1	7.8	·	·	·
Cc1ccc(S(=O)(=O)N2CCN(C(=S)NCc3ccc4c(c3)OCO4)CC2)cc1	-8.1	95.9	0.7	99.9	1.1	5.0	·	·	·
COc1cccc(N(C(=O)c2nc3nccc(C)n3n2)c2nc3ccccc3s2)c1	2.5	172.8*	0.9	101.9	1	-80.7	230.5*	176.5*	113.5*
CCN(CC)c1ccc2cc(C(=O)Nc3ccccn3)c(=O)oc2c1	44.6	154.2*	42.4	68.1	0.6	-55.9	236.2*	93.3	92.5
N#CC1=C(N)Oc2cc(O)ccc2C1c1cccnc1 (stereo not given)	-3.8	98.5	10.3	92.4	1	0.1	·	·	·
Cc1cc(C(=O)COC(=O)c2cc(Cl)ccc2N)c(C)n1Cc1ccco1	33.7	156.4*	-12.0	112.4	0.7	-63.3	185.0*	128.0	114.8*
O=C(Nc1ccc2c(c1)OCO2)c1ccc(Br)s1	60.9*	181.3*	-13.1	114.3	0.4	-77.0	203.5*	130.9	131.6*
COc1ccccc1N(C)S(=O)(=O)c1ccc(C(=O)OCC(=O)N2CCC2)cc1	-1.1	101.1	3.0	99.2	1	-1.3	·	·	·
